SENP6 block = inhibitors of human SENP6 protease. Q9GZR1. Recombinant SENP6 catalytic domain, aminoluciferin luminescence. inhibition, % at 10 µM. hit rate 1.8% among 330,000;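 active = inhibition above about 50% at the single tested dose, limit read from the data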;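 note: plate controls were DMSO wells with enzyme for no effect and DMSO wells lacking enzyme for full effect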
Target sequence (Q9GZR1 628-1112 limits assumed): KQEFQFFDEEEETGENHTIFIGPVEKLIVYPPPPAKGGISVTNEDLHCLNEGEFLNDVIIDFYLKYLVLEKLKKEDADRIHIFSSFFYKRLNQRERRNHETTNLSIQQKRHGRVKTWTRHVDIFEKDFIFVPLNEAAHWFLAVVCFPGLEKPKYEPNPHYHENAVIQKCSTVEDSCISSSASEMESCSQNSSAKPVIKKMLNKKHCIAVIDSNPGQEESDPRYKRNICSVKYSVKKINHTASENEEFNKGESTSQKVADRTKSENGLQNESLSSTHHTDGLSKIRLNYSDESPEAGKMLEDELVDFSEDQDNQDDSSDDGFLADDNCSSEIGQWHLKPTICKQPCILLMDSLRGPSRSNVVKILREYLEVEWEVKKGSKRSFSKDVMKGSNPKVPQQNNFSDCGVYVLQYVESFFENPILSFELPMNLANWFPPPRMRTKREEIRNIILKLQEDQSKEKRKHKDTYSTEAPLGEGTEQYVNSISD
SENP1 inh = inhibitors of human SENP1 SUMO protease catalytic domain. Q9P0U3. recombinant SENP1 catalytic domain, CyPet-SUMO1-YPet FRET cleavage. inhibition, % at 10 µM. hit rate 0.21% among 360,000. AID 624204;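 active = inhibition at least 30% at 10 µM, raw YFP signal under a set limit, fluorescence ratio 0.5 to 1.5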;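 note: 0% = enzyme with DMSO and 100% = no enzyme wells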
Target sequence (Q9P0U3 419-644 limits assumed): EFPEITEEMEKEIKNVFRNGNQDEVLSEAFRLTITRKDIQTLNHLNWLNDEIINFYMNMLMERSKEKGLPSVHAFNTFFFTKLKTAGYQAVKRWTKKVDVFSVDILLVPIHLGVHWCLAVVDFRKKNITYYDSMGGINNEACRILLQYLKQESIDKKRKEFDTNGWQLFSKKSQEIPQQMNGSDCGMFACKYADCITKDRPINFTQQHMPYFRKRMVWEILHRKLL
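Test system: hSENP1 catalytic domain, recombinant; Amount: 20 pM final SENP1 enzyme; Medium: Tris pH 8 buffer plus EDTA, NaCl, BME, BSA, NP40, catalase; Schedule: 50 min enzyme reaction, room temperature, light-protected; Technique: FRET fluorescence in CFP and YFP emission channels; Controls: no-enzyme wells low, DMSO-plus-enzyme wells high control.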
Platelet DG rel = platelet dense granule release activity; human platelet-rich plasma, SFLLRN dense granule ATP release, luminescence; hit rate 0.22% among 300,000; inhibition, %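 (compounds screened at 7.5 µM in platelet-rich plasma)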;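 active = mean replicate score, as percent of positive control, at or above 50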
SENP8 block-1 = SENP8 protease inhibition; Q96LD8; hit rate 1.2% among 330,000; inhibition, % at 10 µM; purified SENP8, Z-RLRGG-aminoluciferin cleavage, luminescence; in the data active = inhibition above about 50%
SENP8 block-2 = inhibitors of human SENP8 protease. Q96LD8. recombinant SENP8, Nedd8 substrate fluorescence. inhibition, % at 20 µM. hit rate 0.64% among 360,000; in the data active = inhibition mostly above about 40%, no sharp cut-off; inactive = mostly below about 27%
SENP7 block = inhibitors of human SENP7 protease; recombinant SENP7, Z-RLRGG-aminoluciferin luminescence, 40 min; inhibition, % at 5 µM; hit rate 1.5% among 330,000; AID 434973;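 active = inhibition above about 50% at the single test dose, limit read from the data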;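 note: plate controls were DMSO with enzyme for no effect and no enzyme buffer wells for full effect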
SENP8 conf = confirmation of human SENP8 protease inhibitors. AID 488912. Recombinant SENP8, Z-RLRGG-aminoluciferin luminescence, 60 min. hit rate 40% among 6,200. shares compounds with SENP7 block. inhibition, % at 12.5 µM;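 active = mean inhibition across replicates above about 50%, limit read from the data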
SENP6 confirm = confirmation of human SENP6 protease inhibitors | shares compounds with SENP7 block | recombinant SENP6, Z-RLRGG-aminoluciferin luminescence | inhibition, % at 12.5 µM | hit rate 58% among 6,200 | AID 488915
SENP7 conf = human SENP7 inhibition, confirmed; shares compounds with SENP7 block; recombinant SENP7, Z-RLRGG-aminoluciferin luminescence, 40 min; inhibition, % at 12.5 µM; hit rate 69% among 6,200; AID 488917
Casp3 select = selectivity test for SENP inhibitors: human caspase-3 inhibition; shares compounds with SENP7 block; purified caspase-3, Z-DEVD-aminoluciferin luminescence, 60 min; inhibition, % at 12.5 µM; hit rate 60% among 6,200; AID 488918;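 active = mean inhibition above about 50%, limit read from the data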;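 note: plate controls were enzyme with DMSO for no effect and wells without caspase-3 for full effect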
SENP luc ctr = interferes with luciferase luminescence in SENP counter-screen | Pre-incubated SENP8/Z-RLRGG-aminoluciferin, luciferase luminescence interference | AID 488919 | hit rate 39% among 6,200 | shares compounds with SENP7 block | inhibition, % at 12.5 µM;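 active = mean inhibition above about 50% when retested at one dose, limit read from the data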;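 note: plate controls were DMSO wells with completed reaction for no effect and substrate without enzyme for full effect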
Numbers without * were called inactive; i = inactive; x = not tested or not shown. Most compounds without a hit are left out; they make up all but 2.6% or so of the library.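 Rule for the calls, unless noted: active = mean inhibition above about 50% in the one-dose retest (limit read from the data); inactive = the rest.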

SMILES | SENP6 block | SENP1 inh | Platelet DG rel | SENP8 block-1 | SENP8 block-2 | SENP7 block | SENP8 conf | SENP6 confirm | SENP7 conf | Casp3 select | SENP luc ctr
CCCCn1c(CNC(=O)CC)nc2ccccc21 | -14.5 | 0.3 | 5.3 | 1.1 | 1.5 | 7.5 | x | x | x | x | x
c1cc2[nH]snc2c2nc(C3CC3)nc12 | 55.0* | 4.1 | 17.0 | 29.1 | -100.0 | 28.0 | -4.0 | -1.2 | 3.0 | 35.4 | 16.7
Cc1ccc(NC(=O)/C(Cl)=C\c2ccccc2)cc1 | 94.1* | 2.3 | 5.4 | 85.9* | 17.1 | 91.2* | 82.6* | 86.9* | 100.0* | 83.6* | 74.8*
O=c1c2c(nc3cc(-c4ccccc4)[nH]n13)CCC2 | 57.2* | 1.3 | 11.9 | 19.3 | -232.6 | 45.4 | 22.1 | 15.5 | 29.9 | 43.5 | 7.2
O=C(c1cc2c(s1)CCCCC2)N1CCN(c2ncccn2)CC1 | -13.6 | 1.1 | 1.8 | -7.7 | 0.9 | -5.5 | x | x | x | x | x
O=[N+]([O-])c1cc(Cl)c2cccnc2c1O | 0.9 | 3.9 | 1.8 | 0.2 | 29.9 | 5.7 | x | x | x | x | x
CCN1CCN(C(=O)CS(=O)(=O)Cc2nc(-c3ccccc3C)oc2C)CC1 | -0.1 | 0.8 | -4.1 | 3.2 | 7.2 | -2.1 | x | x | x | x | x
C#Cc1cccc(-n2nnc(C(=O)OC)c2-c2ccccc2)c1 | -4.9 | -1.2 | -6.4 | -8.1 | 13.9 | -12.9 | x | x | x | x | x
COc1cccc(-c2noc(-c3cccs3)n2)c1 | 92.3* | -0.1 | 11.1 | 87.7* | 0.7 | 93.6* | 41.3 | 94.7* | 101.5* | 87.7* | 85.4*
Cc1cccc(NC(=O)c2ccc(N3CCOCC3)c([N+](=O)[O-])c2)n1 | -17.4 | 2.5 | 5.4 | -2.0 | 26.8 | 7.3 | x | x | x | x | x
CCSc1nsc(NC(=O)Nc2ccccc2F)n1 | 65.2* | -0.2 | -0.6 | 36.3 | 11.4 | 49.7 | 28.3 | 42.0 | 79.4* | 47.7 | 14.8
O=C(Nc1ccccn1)c1ccc(Br)s1 | 66.9* | 2.0 | 2.8 | 37.8 | 7.7 | 65.2* | 65.5* | 62.6* | 88.2* | 76.3* | 66.8*
COc1ccc2oc(C(=O)OCC(=O)NCCc3ccccc3)c(C)c2c1 | -8.1 | -1.2 | 32.8 | 17.6 | -430.4 | 3.2 | x | x | x | x | x
CCCC1CC(CCc2ccccc2)OS(=O)(=O)N1 (stereo not given) | -10.6 | -0.7 | -2.3 | -8.0 | 14.7 | 8.9 | x | x | x | x | x
CN=C1S/C(=C\c2ccc(O)c(Br)c2)C(=O)N1C | 97.0* | -68.4 | 38.3 | 96.8* | -9.7 | 100.0* | 98.7* | 100.0* | 102.1* | 98.3* | 80.4*
COc1ccc(/C(N)=N/OC(=O)c2ccc3c(c2)OCO3)cc1 | 49.6 | 1.0 | -3.8 | 28.4 | 15.5 | 68.4* | 8.7 | 25.4 | 30.7 | 30.3 | 4.4
COc1ccc(O)c(-c2cc(-c3cccc(Br)c3)n[nH]2)c1 | 59.0* | -15.2 | 0.5 | 24.0 | -10.7 | 7.5 | 39.8 | 34.5 | 69.0* | -0.9 | 4.7
COc1ccc(/C=C2\SC(=S)N(CCCC(=O)N3CCN(C)CC3)C2=O)cc1 | 70.4* | -22.5 | -3.2 | 39.0 | 12.6 | 28.3 | 57.2* | 52.8* | 76.0* | 54.1* | 51.9*
Cc1ccsc1/C=N/N=C/c1sccc1C | -5.1 | 1.3 | 16.9 | 95.3* | 16.9 | 98.2* | -11.7 | 98.4* | 102.8* | 86.5* | 87.1*
COc1ccc(-c2cc(-c3ccccc3O)[nH]n2)cc1OC | 79.7* | 0.2 | 20.6 | 78.4* | 10.5 | 88.3* | 92.7* | 92.5* | 100.7* | 68.6* | 92.6*
CC(C)CCNC(=O)c1cn(CC(C)C)c(=O)c2c1c1ccccc1n2C | -16.0 | 1.7 | 19.8 | -8.5 | -300.8 | -9.6 | x | x | x | x | x
COc1cccc(-c2nc3ccc([N+](=O)[O-])cc3o2)c1 | 0.1 | 1.2 | 11.8 | 42.9 | 0.3 | 94.6* | 48.7 | 55.9* | 72.9* | 48.9 | 7.8
COc1ccc(-c2cc(-c3cc(F)ccc3O)[nH]n2)cc1OC | 72.0* | -0.5 | 4.1 | 69.3* | -7.2 | 82.9* | 86.1* | 84.4* | 95.0* | 36.1 | 82.7*
O=C(COc1ccc(C(=S)N2CCCC2)cc1)Nc1ccc(F)cc1 | -4.6 | 1.9 | 1.7 | 0.5 | 3.0 | 0.6 | x | x | x | x | x
Cc1cccc(-c2cc3nc(-c4ccccc4)cc(=O)n3[nH]2)c1 | 89.4* | -5.1 | -4.7 | 88.3* | -292.4 | 50.6* | 14.2 | 74.3* | 26.9 | 16.8 | 4.6
SMILES | SENP6 block | SENP1 inh | Platelet DG rel | SENP8 block-1 | SENP8 block-2 | SENP7 block | SENP8 conf | SENP6 confirm | SENP7 conf | Casp3 select | SENP luc ctr
CS(=O)(=O)c1cccc(C(=O)Nc2cccc(-c3nc4ccccc4[nH]3)c2)c1 | 96.2* | 0.7 | -2.8 | 91.0* | -0.5 | 96.4* | 96.4* | 97.1* | 102.2* | 47.6 | 96.2*
O=C(CSc1cc(Cl)ccc1Cl)NCCCn1ccnc1 | -3.0 | -1.9 | -5.7 | 2.2 | 16.9 | 4.9 | x | x | x | x | x
CSCCC(c1nc2ccccc2[nH]1)n1c(C)nc2ccccc21 (stereo not given) | x | 1.5 | x | x | 4.5 | x | x | x | x | x | x
COc1ccc(OCC(=O)Nc2cccc(-c3nc4ccccc4[nH]3)c2)cc1 | 74.4* | 0.0 | -10.6 | 61.4* | -20.5 | 75.5* | 76.7* | 75.7* | 92.4* | 58.1* | 78.8*
COc1cccc2oc3ccc(C#CC4(N)CCCCC4)cc3c(=O)c12 | 53.6* | -3.7 | 8.1 | 31.4 | i | 12.9 | 55.4* | 51.9* | 81.3* | 70.2* | 13.1
COc1nsnc1NS(=O)(=O)c1ccc(NC(=S)NC(=O)c2ccncc2)cc1 | -0.4 | -1.6 | -11.7 | 7.9 | 24.9 | 19.4 | x | x | x | x | x
COc1cccc(-c2noc(-c3cccnc3)n2)c1 | 81.1* | 1.2 | 12.0 | 58.4* | 5.8 | 79.0* | 25.7 | 67.7* | 90.9* | 84.3* | 52.2*
c1cncc(-c2nc3ccccc3s2)c1 | 45.9 | 3.8 | -9.3 | 10.1 | 14.5 | 46.2 | x | x | x | x | x
Cn1ccc(C(=O)NC(=S)Nc2ccc([N+](=O)[O-])cc2O)n1 | 71.7* | 1.5 | x | 55.5* | 16.7 | 53.6* | 74.5* | 72.4* | 93.1* | 75.4* | 78.3*
C=CC[C@@]12C=C(OC)C(=O)C(OC)=C1O[C@H](c1ccc3c(c1)OCO3)[C@H]2C | 0.8 | -1.8 | -3.6 | 2.0 | 12.7 | -8.4 | x | x | x | x | x
Cc1ccc(OCc2ccc(C(=O)N3CCOCC3)cc2)cc1C | 83.2* | 2.3 | 5.5 | 74.9* | 33.3 | 89.9* | -7.4 | 73.7* | 94.4* | 83.8* | 80.2*
